Assay results from article PMC3483449 (FEBS letters, 2012).

Assays:
[1] = molecular target: T1, mouse AA3 (Mus musculus, UniProt Q91XE4); experiment: Inhibition of Co2+-dependent endopeptidase activity of AA3; assay type: biochemical; settings: 1 mg/ml Pefabloc SC
T1 sequence (Q91XE4 1-318): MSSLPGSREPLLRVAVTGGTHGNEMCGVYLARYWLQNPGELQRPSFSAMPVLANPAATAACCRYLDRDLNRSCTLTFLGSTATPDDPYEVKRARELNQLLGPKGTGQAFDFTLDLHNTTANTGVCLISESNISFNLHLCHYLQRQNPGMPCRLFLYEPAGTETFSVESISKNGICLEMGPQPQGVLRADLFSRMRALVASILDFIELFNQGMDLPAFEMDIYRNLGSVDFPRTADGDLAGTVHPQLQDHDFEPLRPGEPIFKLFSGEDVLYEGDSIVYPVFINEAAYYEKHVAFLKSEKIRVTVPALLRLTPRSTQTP
Method in brief: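 Cleavage reaction with N-terminally Strep(II)-tagged mouse AA3 (E. coli-expressed, Streptactin-purified): 3 µM enzyme plus 1 mM peptide or 0.1 mM His-tagged HCV core protein (aa 1–177) in 50 mM Tris-HCl pH 7.5 with 1 mM CoCl2, incubated 18 h at 37°C. Products were diluted to 50 µM peptide, then analysed by reverse-phase HPLC with UV and on-line ionspray triple-quadrupole MS. Cleavage sites were assigned from masses.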

[2] = molecular target: T1, mouse AA3; experiment: Peptide cleavage catalyzed by AA3; assay type: biochemical; settings: 3 μM AA3, 1 mM peptide or 0.1 mM HCVCP, 50 mM Tris-HCl pH 7.5, 1 mM CoCl2, 18 h, 37°C; LC-MS
Method in brief: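 Recombinant mouse AA3 (N-terminal Strep(II) tag, expressed in E. coli, Streptactin-purified) was incubated with N-acetylated or free peptides, or with His-tagged HCV core aa 1–177 (genotype 1). Aliquots were diluted in water to 50 μM peptide, then run by reverse-phase HPLC (0.1% formic acid, 0–100% acetonitrile over 60 min) with UV and triple-quadrupole ESI-MS detection (m/z 300–2000). Cleavage sites were assigned from fragment masses.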

[3] = molecular target: T2, mouse aminoacylase 3 (mouse, UniProt Q91XE4 1-318); experiment: SPR
T2 sequence (looked up): T1 sequence (Q91XE4 1-318)

Molecule: Cl.NCCc1ccc(S(=O)(=O)F)cc1 [Pefabloc SC]
- Inhibition of Co2+-dependent endopeptidase activity of AA3 [1]: ~ 50%

Molecule: casein
- Hydrolysis (cleavage) by AA3 [2]: not hydrolyzed

Molecule: insulin B chain: standard protease substrate
- Hydrolysis (cleavage) by AA3 [2]: not hydrolyzed

B1: HCVCP-long peptide (aa. 2-27) (peptide)
peptide: STLPKPQRKTKRNTIRRPQDVKFPGG
- Kd [3]: 142 ± 11 µM
